Results collected from several papers.
Each line is one published result; the experiments were not run side by side.
Target: Serine/threonine-protein kinase 4 (STK4, Homo sapiens, UniProt Q13043)
Sequence (Q13043 1-487, as in one of the studies): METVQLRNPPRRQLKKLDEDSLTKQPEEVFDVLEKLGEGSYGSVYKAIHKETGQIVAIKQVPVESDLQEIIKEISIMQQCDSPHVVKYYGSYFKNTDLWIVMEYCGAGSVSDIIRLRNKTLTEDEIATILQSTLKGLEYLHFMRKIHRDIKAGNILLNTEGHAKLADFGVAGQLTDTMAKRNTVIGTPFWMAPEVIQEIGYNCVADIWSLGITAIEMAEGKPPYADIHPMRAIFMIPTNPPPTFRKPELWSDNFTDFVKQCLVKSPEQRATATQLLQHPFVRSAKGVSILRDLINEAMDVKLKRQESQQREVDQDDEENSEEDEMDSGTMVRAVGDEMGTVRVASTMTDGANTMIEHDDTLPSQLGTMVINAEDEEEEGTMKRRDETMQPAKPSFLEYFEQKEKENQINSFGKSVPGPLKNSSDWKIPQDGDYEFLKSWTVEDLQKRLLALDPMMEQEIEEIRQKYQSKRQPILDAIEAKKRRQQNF

SMILES	effect on	mode	method	cells	tested at	endpoint	result
Cc1nc(C2CCN(C(=O)c3ccc(OC(F)(F)F)cc3N)CC2)c2ncc(N3CCN(C)CC3)cc2n1	cell-free assay	–	competition with immobilised ligand	–	1 µM	remaining binding	85%
Cn1c2c(c3ccc(Cl)c(Cl)c31)C(C#N)C1(CCOCC1)NC2=O (stereo not drawn)	thermal stability	–	DSF	–	10 µM	ΔTm	-0.4 °C
C[C@H](c1ccc(F)cc1)N(Cc1cccc(C(=O)O)c1)C(=O)c1cnc2ccccc2c1	cell-free assay	–	competition with immobilised ligand	–	1 µM	remaining binding	92%
Cn1c2c(Cl)c(Cl)ccc2c2cc[nH]c(=O)c21	thermal stability	–	DSF	–	10 µM	ΔTm	0.8 °C
N#CCCc1ccc2c(c1)-c1[nH]c3ccc([N+](=O)[O-])cc3c1CC(=O)N2	cell-free assay	–	–	–	0.5 µM	remaining signal	30.9%
CNC(=O)c1cc(Oc2ccc(NC(=O)Nc3ccc(Cl)c(C(F)(F)F)c3)cc2)ccn1	enzyme activity	inhibitor	–	–	0.3 µM	inhibition	-7%
c1ccc(CNc2nc(N3CCOc4ccccc43)nc3c2CCCC3)cc1	target engagement in cells	inhibitor	chemoproteomics	–	20 mM	inhibition	1.2%
CN(C)C(=O)Cn1cc(-c2nc(C3(c4ccc(-c5cnc(N)nc5)cc4)CC3)no2)cn1	cell-free assay	–	competition with immobilised ligand	–	1 µM	remaining binding	90%
Cc1ccc(NC(=O)c2ccc(C)c(C(F)(F)F)c2)cc1C#Cc1nn(C2CCC(O)CC2)c2ncnc(N)c12 (stereo not drawn)	cell-free assay	–	–	–	10 µM	remaining signal	109%
CS(=O)(=O)CCNCc1ccc(-c2ccc3ncnc(Nc4ccc(OCc5cccc(F)c5)c(Cl)c4)c3c2)o1	cell-free assay	–	–	–	0.5 µM	remaining signal	99.4%
Cn1c2c(Cl)c(Cl)ccc2c2cn[nH]c(=O)c21	thermal stability	–	DSF	–	10 µM	ΔTm	0.4 °C
CCCS(=O)(=O)Nc1ccc(F)c(C(=O)c2c[nH]c3ncc(-c4ccc(Cl)cc4)cc23)c1F	enzyme activity	inhibitor	–	–	1 µM	inhibition	< 20%
Cc1ccc(Nc2nccc(N(C)c3ccc4c(C)n(C)nc4c3)n2)cc1S(N)(=O)=O	enzyme activity	inhibitor	–	–	10 µM	inhibition	3%
O=C(Nc1cnn(-c2csc(C(=O)NC3COC3)c2)c1)Nc1c(F)cccc1Cl	enzyme activity	inhibitor	–	–	5 µM	remaining activity	96.6%
O=C1NC(=O)c2cc(Nc3ccc(F)cc3)c(Nc3ccc(F)cc3)cc21	cell-free assay	–	–	–	0.5 µM	remaining signal	101%
CC(=O)C1=C(C)N(c2cccc(C(F)(F)F)c2)C(=O)N[C@@H]1c1ccc(C#N)nc1	cell-free assay	–	competition with immobilised ligand	–	1 µM	remaining binding	97.5%
COc1cc2ncnc(Nc3ccc(Oc4ccccc4)cc3C)c2cc1OC	enzyme activity	inhibitor	–	–	1 µM	inhibition	1%
Nc1ncnc2occ(-c3ccc(NC(=O)Nc4cc(C(F)(F)F)ccc4F)cc3)c12	cell-free assay	inhibitor	–	–	20 µM	remaining signal	2.1%
Cn1c2c(c3ccc(Cl)c(Cl)c31)C(C#N)C1(CCCC1)NC2=O (stereo not drawn)	thermal stability	–	DSF	–	10 µM	ΔTm	0.3 °C
Cc1c(NC(=O)c2cc(C(N)=O)nc3cc(F)ccc23)c(C(F)(F)F)nn1Cc1ccc(C(C)(C)C)cc1	cell-free assay	–	competition with immobilised ligand	–	1 µM	remaining binding	95%
Cc1sc(C(=O)NC2COC2)cc1-n1cc(NC(=O)Nc2c(F)cccc2Cl)cn1	enzyme activity	inhibitor	–	–	10 µM	remaining activity	107%
CC(C)(C)c1nc(-c2cccc(NS(=O)(=O)c3c(F)cccc3F)c2F)c(-c2ccnc(N)n2)s1	enzyme activity	inhibitor	radiometric	–	1 µM	remaining activity	105%
CN(c1nccc(-c2cnn3ncccc23)n1)C1CC1	cell-free assay	–	–	–	1 µM	remaining signal	99%
Cn1nc(C(=O)NCc2ccc(C(=O)O)cc2)cc1-c1ccc2[nH]ccc2c1	cell-free assay	–	competition with immobilised ligand	–	0.1 µM	remaining binding	80%
Cc1cnc(NC2CCOCC2)nc1-n1cnc(C(=O)NC(CN)c2cc(F)cc(Cl)c2)c1 (stereo not drawn)	enzyme activity	inhibitor	radiometric	–	1 µM	remaining activity	103%
CCN1CCN(Cc2ccc(NC(=O)c3ccc(C)c(Oc4ccnc5[nH]ccc45)c3)cc2C(F)(F)F)CC1	target engagement in cells	inhibitor	chemoproteomics	Huh-7	1 µM	inhibition	-64.5%
COc1ccc2cc(OCC3(C(=O)O)CN(C(=O)c4ccc(F)cc4)C3)ccc2c1	cell-free assay	–	competition with immobilised ligand	–	1 µM	remaining binding	100%
Cn1c2c(c3ccc(Cl)c(Cl)c31)C(C#N)C(C)(C)NC2=O (stereo not drawn)	thermal stability	–	DSF	–	10 µM	ΔTm	-0.4 °C
Nc1cnc(N2CCc3cc(S(=O)(=O)Nc4c(F)cc(Cl)cc4F)cc(N4CCCC4=O)c32)nc1	cell-free assay	–	competition with immobilised ligand	–	1 µM	remaining binding	100%
CC(C)c1ccc(NC(=O)c2cccs2)c(-c2nc3ccccc3[nH]c2=O)c1	enzyme activity	inhibitor	–	–	1 µM	activity vs control	118%
